Laboratory results from article PMC10913580 (Nature chemistry, 2023).

How the values were obtained:
[1] = test system: ternary complex between CRBN and off-target ZFP91; assay: NanoBRET ternary complex formation assay; type: cell-based; conditions: U2OS cells expressing ZFP91-NLuc and HaloTag-CRBN, 1 μM dose
Method in brief: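 U2OS stably expressing ZFP91–NLuc, transfected with HaloTag–CRBN plasmid (2 μg per 100,000 cells). After 14 h, plated at 3,000 cells/well in phenol-red-free Opti-MEM with 4% FBS. NanoBRET 618 ligand 100 nM final, 18 h; no-ligand control wells. Compound 1 μM final, 15 min; furimazine 10 μM final, 5 min. mBU = (618/460 nm emission) × 1,000, minus no-ligand control.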

ALK = ALK (Homo sapiens, UniProt P06748+Q96SW2+Q9UM73); assay: Global proteomic analysis of SU-DHL-1 cells treated with PROTACs; type: cell-based; conditions: 0.1 μM, 5 h
Method in brief: (§1)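 Cells were dosed with test compound at 0.1 μM or with DMSO for 5 h, then washed in PBS and snap-frozen. Lysis was in 8 M urea, 50 mM NaCl, 50 mM EPPS pH 8.5 with protease and phosphatase inhibitors, with bead beating. Digestion used LysC (1:50, 12 h, room temperature), then trypsin (1:50, 6 h, 37 °C). Label-free LC-MS followed; abundances were scaled and statistics run with limma.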

ZFP91 [2] = biological target: T1, ZFP91 (Homo sapiens, UniProt Q96JP5+Q96SW2); assay: Immunoblot of endogenous ZFP91 in H2228 cells; type: cell-based
Method in brief: (§2)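 Cells grown in RPMI 1640 with 10% FBS, then compound-treated. Lysis in ice-cold M-PER with protease and phosphatase inhibitors. 20–50 μg protein run on 4–12% Bis-Tris gels and transferred to nitrocellulose. Probed with anti-ZFP91 or anti-IKZF3 primary antibodies (1:1,000), then fluorescent secondaries (1:3,000).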

[3] = test system: ZF degrons fused to eGFP in U2OS cells; assay: Automated imaging assay for degradation of ZF degron-tagged eGFP; type: cell-based; conditions: 14 stable U2OS ZF reporter cell lines, 24 h, dosing range 4.3 nM to 6 μM
Method in brief: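 U2OS lines stably carrying lentiviral Cilantro 2 reporters (ZF degron–eGFP plus untagged mCherry) under 1 μg ml−1 puromycin. 3,000 cells/well seeded onto compound-preprinted plates; 24 h. PBS wash, 4% paraformaldehyde fix, nuclear stain, eGFP/mCherry imaging. Per-cell eGFP normalized to mCherry, well means to DMSO wells; 1 minus value gives degradation fraction, summed across doses as degradation score. Z′ from controls.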

ZFP91 [4] = biological target: T1, ZFP91; assay: Immunoblot of endogenous ZFP91 in SU-DHL-1 cells; type: cell-based
Method in brief: as §2

SALL4 = SALL4 (Homo sapiens, UniProt Q96SW2+Q9UJQ4); assay: Global proteomic analysis of KELLY cells treated with PROTACs; type: cell-based; conditions: 100 nM
Method in brief: as §1

ZFP91 [5] = biological target: T1, ZFP91; assay: Immunoblot of endogenous ZFP91 in Jurkat cells; type: cell-based
Method in brief: as §2

ZFP91 and IKZF3 = assay: Immunoblot of endogenous ZFP91 and IKZF3 in MM1.S cells; type: cell-based
Method in brief: as §2

[6] = test system: ZF proteins and other off-targets in MOLT4 and KELLY cells; assay: MS-based global proteomics of MOLT4 and KELLY cells treated with imide analogues; type: cell-based, human; conditions: 1 μM, 5 h
Method in brief: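 MOLT4 or Kelly cells given 1 μM compound or DMSO, 5 h. PBS-washed pellets snap-frozen, lysed in 8 M urea, 50 mM NaCl, 50 mM EPPS pH 8.5 with inhibitors by bead beating; Bradford quantitation. 50 μg protein reduced, alkylated, methanol/chloroform precipitated; LysC (1:50, 12 h, room temperature) then trypsin (1:50, 6 h, 37 °C). C18-desalted, LC–MS. Abundances scaled; limma statistics.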

Q: Which “BRET signal, ternary complex formation between CRBN and ZFP91” value [1] does the source give for `N#Cc1ccc(O[C@H]2CC[C@H](NC(=O)c3ccc(N4CCC(CN5CCN(c6cc7c(cc6F)C(=O)N(C6CCC(=O)NC6=O)C7=O)CC5)CC4)nn3)CC2)cc1Cl` (some centres unmarked) [ARV110] here?
A: Its value is “reduced ternary complex formation with off-target ZFP91”.

Q: With `Cc1cc(Nc2ncc(Cl)c(Nc3ccccc3S(=O)(=O)C(C)C)n2)c(OC(C)C)cc1C1CCN(CC(=O)NCCNc2cccc3c2C(=O)N(C2CCC(=O)NC2=O)C3=O)CC1` (centres unmarked) [MS4078] as the molecule, how does the “degradation of ALK (global proteomics)” value (ALK) read?
A: Its value is “induced degradation of ALK”.

Q: What about the “off-target degradation of endogenous ZFP91 (immunoblot)” value (“off-target degradation” below) (ZFP91 [2]) of the same molecule?
A: The value was “off-target degradation of endogenous ZF proteins ZFP91”.

Q: And the “degradation of ZF degron-tagged eGFP (off-target ZF degradation)” value [3]?
A: Its value is “had a high level of off-target ZF degradation”.

Q: What about the “off-target degradation” value (ZFP91 [4]) of the same molecule?
A: Its value is “off-target degradation of endogenous ZF proteins ZFP91”.

Q: And the “degradation of SALL4 (global proteomics)” value (SALL4)?
A: Its value is “induced degradation of SALL4”.

Q: What about the “off-target degradation” value (ZFP91 [5]) of the same molecule?
A: The value was “off-target degradation of endogenous ZF protein ZFP91”.

Q: With `Nc1ccc2c(c1)C(=O)N(C1CCC(=O)NC1=O)C2=O` (centres unmarked) [compound 8, 5-aminothalidomide] as the molecule, how does the “degradation of endogenous ZFP91 and IKZF3 (immunoblot)” value (ZFP91 and IKZF3) read?
A: Its value is “decrease in overall degradation potency as compared to pomalidomide”.

Q: How did the “off-target degradation” value (ZFP91 [5]) turn out when `CC[C@H](C(=O)N1CCCC[C@H]1C(=O)O[C@H](CCc1ccc(OC)c(OC)c1)c1ccccc1OCC(=O)NCCCCCCOc1cccc2c1C(=O)N(C1CCC(=O)NC1=O)C2=O)c1cc(OC)c(OC)c(OC)c1` (some centres unmarked) [dTAG-13] was run?
A: The value was “off-target degradation of endogenous ZF protein ZFP91”.

Q: With `Nc1cccc2c1C(=O)N(C1CCC(=O)NC1=O)C2=O` (centres unmarked) [pomalidomide] as the molecule, how does the “degradation of ZF proteins and other off-targets (global proteomics)” value [6] read?
A: The value was “triggered the degradation of several ZF proteins”.

Q: And the “degradation of ZF degron-tagged eGFP (off-target ZF degradation)” value [3]?
A: The value was “degraded all 12 ZF degrons that are sensitive to it in a dose-dependent manner”.
